Ba/F3 V617F tox – reduced viability of JAK2V617F-dependent Ba/F3 cells, primary screen, JAK2V617F inhibitor project, cell-based, Ba/F3 EpoR-JAK2V617F, luminescence; ATP luminescence; inhibition, % at 5.6 µM; 220,000 compounds, 1.1% hits;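 active = inhibition above the campaign mean plus 3 SD over all tested compounds, cut at about 24% in these data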;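 note: cytokine-independent growth of Ba/F3 cells driven by EpoR plus mutant JAK2; 0% = DMSO-treated cells and 100% = JAK inhibitor I control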
MT stabilize HCS – microtubule stabilizers in HeLa cells, primary screen, imaging, high-content imaging; HeLa tubulin immunostaining HCS, 24 h; share of cells brighter than vehicle mean+2SD; % tubulin-high responders, % at 10 µM; 200,000 compounds, 0.83% hits;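 active = plate Z-score above 3 for both tubulin-high and condensed-nucleus cell shares, with cell loss under 80%, at 10 µM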;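 note: anti alpha tubulin signal scored within the nucleus-defined area of each cell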
BaF3 parental – parental Ba/F3 cell viability inhibition, counter-screen for JAK2V617F inhibitor project, murine pro-B, CellTiter-Glo luminescence; CellTiter-Glo ATP luminescence; inhibition, % at 5.6 µM; 220,000 compounds, 1.1% hits; AID 1486, 2009;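 active = inhibition above a per-campaign cutoff, the mean inhibition of all tested compounds plus 3 SD, cut at about 27% in these data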;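 note: 0% = DMSO wells and 100% = JAK Inhibitor I control wells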
IEC-6 cytotox – cytotoxicity in IEC-6 intestinal epithelial cells, primary screen, cytotoxicity control for KLF5 inhibitor project, cell-based, luminescence. 290,000 compounds, 0.78% hits. AID 1825, 2009. inhibition, % at 5 µM. IEC-6 cytotoxicity, luminescence viability; in the data active = inhibition above about 22%;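 note: 0% = plate median of test compound wells and 100% = cytotoxic reference compound wells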
bCat nuc transl – modulators of beta-catenin nuclear translocation, primary screen, imaging, HeLa cells, immunofluorescence, high-content | nuclear translocation activity, % at 5 µM | 190,000 compounds, 0.3% hits | AID 1665, 2009;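 active = nuclear translocation activity above 50% at 5 µM, with a well cell count of 50 or more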;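 note: per-cell ratio of nuclear to cytoplasmic median beta-catenin stain intensity; plate controls were DMSO negative control for no effect and GSK-3 inhibitor IX positive control for full effect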
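Test system: HeLa cells, endogenous beta-catenin; Compound: single 5 µM dose plus 0.02–20 µM confirmation series; Times: compound exposure 24 h at 37°C; Signal: fluorescence imaging of beta-catenin antibody stain plus DAPI; Read-out: % activation, nuclear-to-cytoplasmic median beta-catenin signal ratio per cell.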
APP 5UTR inh – inhibitors of APP translation via 5'UTR reporter, primary screen, APP 5'UTR luciferase, SH-SY5Y cells | SH-SY5Y APP 5'UTR-luciferase reporter, luminescence | 190,000 compounds, 0.82% hits | AID 1285, 2008 | inhibition, % at 2 µM;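 active = inhibition above a set limit, derived from the sample mean plus 3 SD, cut at about 45% in these data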
* = called active by the depositor; x = no result given. Only some compounds are listed: those with a hit (about 2.2% of all), similar ones and a draw of the others.

SMILES | Ba/F3 V617F tox | MT stabilize HCS | BaF3 parental | IEC-6 cytotox | bCat nuc transl | APP 5UTR inh
CC(=O)c1c(N2CCCCC2)nc(=S)n(-c2ccccc2)c1C | 23 | 3 | 41* | -1 | -10 | 11
CCCCN(C(=O)C1CC(=O)N(Cc2ccc(C)cc2)C1)c1c(N)n(CC(C)C)c(=O)[nH]c1=O (centres undefined) | x | x | x | 2 | x | x
O=C(CC1C(=O)NCCN1Cc1ccccc1C(F)(F)F)NCCc1ccccn1 (centres undefined) | 1 | 3 | 80* | 8 | 1 | 14
CCc1ccc(/C=N/NC(=O)c2cc(C3CC3)nc3ccc(Br)cc23)s1 | -1 | 20* | 2 | -2 | -2 | 72*
O=C(c1cccc(NS(=O)(=O)c2cccc(C(F)(F)F)c2)c1)N1CCOCC1 | x | x | x | 2 | x | x
CCn1c(=O)c2sccc2n(Cc2cc(C(=O)OC)ccc2OC)c1=O | x | x | x | 12 | x | x
CC(=O)NC1=C(C#N)C(c2ccccc2)c2c(ccc3ccccc23)O1 (centres undefined) | 1 | 43* | 7 | -1 | 58* | x
CN(C)S(=O)(=O)c1ccc(C(=O)OCCCN=C2NS(=O)(=O)c3ccccc32)cc1 | -1 | 3 | 3 | 2 | x | 45*
CN(CCOC(=O)c1ccccc1)Cc1ccccc1 | -3 | 5 | 1 | 4 | -2 | 1
CCCC(c1nnnn1CC1CCCO1)N1CCN(c2cc(Cl)ccc2C)CC1 (centres undefined) | -6 | 4 | 31* | 0 | 1 | -13
O=S(=O)(NCCN1CCOCC1)c1cc(Cl)c(Cl)cc1Cl | x | x | x | 1 | x | x
O=S(=O)(Nc1cc(Sc2cccc3cccnc23)c(O)c2ccccc12)c1ccccc1 | -1 | 3 | 3 | 98* | 0 | 75*
CCN1CC(CN(C)Cc2nc(-c3ccc(C(F)(F)F)cc3)no2)CC1=O (centres undefined) | -5 | 2 | 4 | -9 | 57* | 11
CCCCCNc1nc2sc3c(c2c(=O)n1-c1cccc(Cl)c1)CCN(C)C3 | 76* | x | 68* | 5 | 0 | x
CC(=O)c1ccc(Nc2cc(C)nc3c(C)cc(C)cc23)cc1 | 81* | 20* | 81* | 73* | 124* | 89*
O=C(CSc1nc(-c2ccco2)cc(C(F)(F)F)n1)Nc1ccc2c(c1)OCO2 | -3 | 29* | 0 | -3 | 3 | -28
Cc1nn(-c2nc3ccccc3[nH]2)c(=O)c2ccccc12 | 83* | 2 | 87* | 85* | 3 | 74*
O=C(O)c1ccccc1NCc1cccs1 | x | x | x | 3 | x | x
CCCOc1ccc2nc(NC(=O)OC)[nH]c2c1 | 78* | 7 | 75* | 81* | x | 86*
COC(=O)CSc1[nH]c2ccc(F)cc2c1[N+](=O)[O-] | 0 | x | -3 | 2 | 0 | x
Cc1c(C(=O)N2CCOCC2)c(S(=O)(=O)Nc2cccc(C#N)c2)c(C)n1C | x | x | x | -6 | x | x
Cc1ccc(S(=O)(=O)NCC(C)n2nc(C)nc2C)cc1 (centres undefined) | x | x | x | 0 | x | x
Cc1cccc(NC(=S)NNC(=O)c2ccccc2OC(F)F)c1 | 2 | 3 | 2 | 4 | 2 | -3
COc1ccc(C(CNC(=O)C2CCN(S(=O)(=O)c3ccc(F)cc3)CC2)N(C)C)cc1 (centres undefined) | x | x | x | 4 | x | x
Cc1cccc(N(CC(=O)NC2CCCCC2)C(=O)CCCC(=O)Nc2ccccn2)c1C | x | x | x | 7 | x | x
SMILES | Ba/F3 V617F tox | MT stabilize HCS | BaF3 parental | IEC-6 cytotox | bCat nuc transl | APP 5UTR inh
Cc1c(Cc2ccccc2)sc(/N=C/c2ccc3ccccc3c2)c1C(N)=O | -3 | 19* | 2 | 8 | 101* | 53*
CC(N)=Nc1ccc([N+](=O)[O-])cc1 | -1 | 2 | 4 | 3 | 0 | -2
CCOC(=O)Nc1ccc2c(c1)N(C(=O)OC)c1ccccc1CC2 | 0 | 34* | 3 | 3 | 16 | 12
C/C(Cl)=C\C[N+](C)(C)CC(=O)OCCc1ccccc1 | 0 | x | -3 | -7 | -1 | x
Cc1ccc(-c2csc(-c3c[nH]c4ccccc34)n2)c(C)c1 | 3 | 37* | 2 | 6 | 2 | -31
CC(=O)c1ccc(-n2cc(-c3ccc(C(C)(C)C)cc3)[n+]3c2SCCC3)cc1 | 55* | 4 | 62* | 5 | 2 | -19
O=c1nc(SCc2c(F)cccc2Cl)nc(-c2ccc(Cl)cc2)[nH]1 | -2 | x | 40* | -5 | 0 | x
COC(=O)c1ccc(Cn2nc(-c3cc(C)ccc3C)ccc2=O)cc1 | x | x | x | -4 | x | x
CSC1=NSC2=NC(=O)/C(=C\c3ccc(OC(=O)c4ccco4)cc3)C(=N)N12 | x | x | x | 2 | x | x
CC(C)(C)c1ccc(/C=N/Nc2ccc(C(=O)O)cc2)cc1 | 6 | 3 | 1 | 24* | -1 | -55
CCCC1=[N+](CC)CCn2c(C)ccc21 | 61* | 1 | 64* | -4 | -3 | -17
CC1=C/C(=N\OS(=O)(=O)c2ccccc2)C(C)=CC1=O | 97* | 3 | 100* | -7 | 1 | 95*
COc1cccc(/C=N/NC(=O)c2csc(-n3nc(C)cc3C(F)(F)F)n2)c1 | 2 | 43* | 1 | 0 | 30 | 3
S=C(Nc1ccccc1)Nc1ccc(Cl)cn1 | 2 | 4 | 4 | 11 | -3 | -31
CCOc1ccc(Nc2oc(-c3ccc(Cl)cc3)nc2C#N)cc1 | -1 | 33* | 2 | 6 | 0 | -7
O=C1NC(c2cn(-c3ccccc3)nc2-c2cccs2)C(C(=O)c2cccnc2)C(O)(C(F)(F)F)N1 (centres undefined) | -7 | 3 | 2 | 4 | x | -13
Cc1ccc(Cn2c(-c3nonc3N)nc3ccccc32)cc1 | 3 | 5 | 3 | 6 | -2 | 6
O=C(NC(=S)Nc1cccc(Cl)c1N1CCCCC1)c1ccco1 | 6 | 39* | 6 | 7 | 4 | 2
COc1ccc(-c2csc(Nc3ncccc3C)n2)cc1OC | 2 | 2 | 4 | 3 | 2 | -31
CCOc1ccc(N(C(=O)c2ccc3c(c2)OCO3)C2C=CS(=O)(=O)C2)cc1 (centres undefined) | x | x | x | -8 | x | x
COc1ccccc1N1CCN(C(=O)c2oc3ccc(Br)cc3c2C)CC1 | 1 | 15* | 4 | -1 | 23 | 24
O=C(NCc1ccccn1)Nc1ccccc1C(F)(F)F | x | x | x | 4 | x | x
O=C1NC(c2ccc3c(c2)OCO3)Nc2ccccc21 (centres undefined) | -1 | 22* | 5 | 2 | -1 | -12
COc1ccnc2c1c(=O)n(Cc1ccccc1Cl)c(=O)n2C | x | x | x | -4 | x | x
Cc1ccc(CSCC(=O)NCc2cccnc2)cc1 | 2 | 3 | 10 | -2 | -1 | 9

Compound activity: PubChem BioAssay, several laboratories
